The list is not random: actives were taken first. Their share in the collection is about 2.9%.
SIRT5 block = SIRT5 desuccinylase inhibitors, primary screen, biochemical, fluorescence imaging, single point, set 5 | NAD-dependent protein deacylase sirtuin-5, mitochondrial (Homo sapiens), Q9NXA8 | Purified SirT5, succinyl-peptide AMC, trypsin-coupled fluorescence | inhibition, % at 15 µM | 330,000 tested, 1.1% active; in the data active = inhibition above about 15%; inconclusive = no clear call, values can overlap the other calls
DENV2 CPE rescue = inhibitors of DENV2 cytopathic effect, primary screen, cell-based, plate reader, single concentration; AID 651640, 2012; 350,000 tested, 1.7% active; CPE inhibition, % at 9.99 µM; DENV2-infected cells, cytopathic effect rescue; in the data active = CPE inhibition above about 20%, passing the limit was not always enough; inconclusive = no clear call, values can overlap the other calls; tested in BHK-21 cells
E-selectin induc = E-selectin induction in HUVECs, primary screen, imaging, HUVEC, immunofluorescence imaging, single point; P16581; normalized: neutral wells 0, TNF-alpha wells 100; activation, % at 7.58 µM; 260,000 tested, 0.37% active;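 active = mean E-selectin-positive cell signal at least 10% of the positive control, reached in at least 60% of replicates, without over 20% cell loss; inconclusive = no rule given, readout overlaps actives, possibly toxicity-flagged; inactive = the rest, including those meeting only one limit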
Target sequence (P16581 whole entry, looked up): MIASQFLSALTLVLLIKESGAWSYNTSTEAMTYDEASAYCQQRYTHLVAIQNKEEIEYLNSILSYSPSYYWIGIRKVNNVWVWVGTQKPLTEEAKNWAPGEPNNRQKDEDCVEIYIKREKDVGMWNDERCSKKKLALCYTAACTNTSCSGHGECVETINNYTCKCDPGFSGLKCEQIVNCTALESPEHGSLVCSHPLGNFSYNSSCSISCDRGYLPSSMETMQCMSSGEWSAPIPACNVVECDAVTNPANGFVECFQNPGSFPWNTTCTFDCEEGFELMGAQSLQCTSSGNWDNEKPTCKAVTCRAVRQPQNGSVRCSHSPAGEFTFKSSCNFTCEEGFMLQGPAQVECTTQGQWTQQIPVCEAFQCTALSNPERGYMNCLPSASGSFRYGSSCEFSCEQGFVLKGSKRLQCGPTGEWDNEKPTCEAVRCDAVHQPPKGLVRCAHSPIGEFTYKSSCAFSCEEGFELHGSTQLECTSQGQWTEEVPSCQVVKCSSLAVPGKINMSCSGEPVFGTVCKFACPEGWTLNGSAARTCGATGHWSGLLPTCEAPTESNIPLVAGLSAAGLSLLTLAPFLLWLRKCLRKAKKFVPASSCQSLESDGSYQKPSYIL
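assay system = HUVEC, human umbilical vein endothelial cells | input = 3,000 HUVEC seeded per well | medium = EGM-2 growth medium on 0.1% gelatin-coated wells | dosing = one compound dose added by pin transfer | signal = immunofluorescence imaging | read-out basis = % PE-positive cells | control set = TNF-alpha, DMSO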
Hits are given with their value; . = inactive; ? = inconclusive; / = no result given; ! = a repeat was not active.

SMILES	SIRT5 block	DENV2 CPE rescue	E-selectin induc
CC(C)c1cn(CC[C@H]2CC[C@H](N)[C@@H](CO)O2)nn1	.	.	.
O=C(CSc1nnc(NC2CCCCC2)s1)NCc1ccco1	.	.	.
CCOC(=O)C1CCCN(c2c(N3CCN(C)CC3)c(=O)c2=O)C1 (centres undefined)	.	.	.
Cc1ccc(S(=O)(=O)N2CCCCC2)cc1C(=O)N(C)CC(=O)Nc1ccc(Cl)c(C(F)(F)F)c1	.	.	/
Cc1[nH]c2ccc(F)cc2c1CCN(Cc1cccnc1)C(=S)Nc1ccc(F)cc1	.	.	/
COc1ccccc1-c1ccc2n(c1=O)C[C@H]1[C@H](CO)[C@@H](C(=O)N3CCCCC3)[C@@H]2N1CC1CC1	.	.	.
COc1ccc(-c2ccc(C3[C@H]4CNC[C@@H]3N4C(=O)Nc3ccc4c(c3)OCO4)cc2)cc1 (some centres undefined)	.	24.6!	.
COc1ccc(NC(=O)Nc2ccc3c(c2)C(=O)N([C@H](C)CO)C[C@@H](C)[C@H](CN(C)S(=O)(=O)c2ccc(Cl)cc2)O3)cc1	.	68	.
O=C(NCCC(=O)N1CCC2(CC1)NCCc1[nH]cnc12)c1ccc(Br)cc1	.	.	/
COC(=O)[C@@H](Cc1ccccc1)NC(=O)[C@H]1O[C@@H](n2cnc3c(N)ncnc32)[C@H](O)[C@@H]1O	.	.	.
CCCN(CC(=O)Nc1ccccc1C)C(=O)C1CC(=O)N(c2ccc(C)cc2)C1 (centres undefined)	.	.	.
CC(C)NC(=O)Nc1ccc2c(c1)C(=O)N([C@@H](C)CO)C[C@H](C)[C@H](CN(C)Cc1ccc(C(=O)O)cc1)OCCCC[C@@H](C)O2	.	25	.
N=C1/C(=C/c2ccc(-c3cccc(C(=O)O)c3)o2)C(=O)N=C2SC=C(c3ccccc3)N12	.	.	/
C[C@@H]1CCCCO[C@H](CN(C)Cc2ccccc2)[C@@H](C)CN([C@@H](C)CO)C(=O)c2cc(NC(=O)c3ccccc3)ccc2O1	/	54	/
Cc1cc(NC(=O)CCC(=O)N(CC(=O)NCC2CCCO2)c2cccc(C)c2C)no1 (centres undefined)	.	.	.
Cc1cc(C)n2nc(CNS(=O)(=O)c3ccc(C)c(C)c3)nc2n1	.	.	.
O=C1CNC(=O)/C1=C/c1ccc(Br)cc1	25	.	.
OC[C@H]1[C@H](c2ccc(-c3ccc(F)cc3)cc2)[C@H]2CN(Cc3ccccn3)CCCCN21	.	.	.
C[C@@H]1CN([C@@H](C)CO)C(=O)Cc2cc(NC(=O)c3ccncc3)ccc2O[C@@H]1CN(C)C(=O)Nc1ccc(C(F)(F)F)cc1	.	.	74
COc1ccc(CCN2C(=O)CSCC2(C)C(=O)Nc2ccc3c(c2)OCCO3)cc1OC (centres undefined)	.	21	.
CC(C)CCNC(=O)C1(C)CCN1Cc1ccc(-c2ccccn2)cc1 (centres undefined)	/	.	.
Cc1cc(C(=O)Nc2cccc3c2O[C@H](CN(C)C(=O)Nc2cccc4ccccc24)[C@@H](C)CN([C@H](C)CO)C3=O)n(C)n1	.	.	.
CC(C)C#Cc1cnc2c(c1)C(=O)N([C@@H](C)CO)C[C@H](C)[C@@H](CN(C)C(=O)Cc1ccncc1)O2	.	.	.
Cc1cc(C)c(S(=O)(=O)N2CCN(c3ccccn3)CC2)c(C)c1	.	.	.
Cc1cc(C(=O)Nc2cccc3c2O[C@H](CN(C)Cc2ccc(C(=O)O)cc2)[C@H](C)CN([C@H](C)CO)C3=O)n(C)n1	.	45.7	.
SMILES	SIRT5 block	DENV2 CPE rescue	E-selectin induc
O=C(C[C@@H]1CC[C@@H](NC(=O)Nc2ccc3c(c2)OCO3)[C@@H](CO)O1)NCc1ccc2c(c1)OCO2	.	29	.
CCN(Cc1cnn(C)c1)C(=O)CC1C(=O)NCCN1Cc1cccc(OC)c1OC (centres undefined)	.	.	/
C/C(C/C(C)=C1/SC(=S)NC1=O)=C1\SC(=S)NC1=O	49	/	.
O=C(C[C@H]1C[C@H](C(=O)N2CCOCC2)[C@@]2(CCC3CCCC3)c3[nH]c4cc(-c5ccco5)ccc4c3CCN2C1=O)NCc1ccco1	28.1	.	/
COc1ccc(-c2sc3cc(OC)ccc3c2-c2ccc(OCCN3CCOCC3)cc2)cc1	.	.	.
COc1ccccc1-c1ccc([C@@H]2[C@@H](CO)N3CCCCN(Cc4ccncc4)C[C@H]23)cc1	.	26	.
CCCNC(=O)[C@H]1[C@H](CO)[C@H]2Cn3c(ccc(-c4ccccc4)c3=O)[C@H]2N1CC1CC1	.	.	.
Oc1ccccc1N=Cc1c(O)ccc2ccccc12	23	.	.
C[C@@H]1CN([C@H](C)CO)C(=O)c2cccc(NS(=O)(=O)c3cn(C)cn3)c2O[C@H]1CN(C)C(=O)Nc1ccc(F)cc1	.	71	410
CCCCNC(=O)C1(C)CCN1C(=O)c1cncc(Br)c1 (centres undefined)	/	86	.
CCCN(C)C[C@@H]1Oc2cc(C#CCC3CCCC3)ccc2S(=O)(=O)N([C@H](C)CO)C[C@@H]1C	.	.	.
CC(C)C#Cc1ccc([C@@H]2[C@@H](CO)N3CCCCN(C(=O)NC(C)C)C[C@@H]23)cc1	.	.	.
CN(C)c1ccc(/C=C2\CCC/C(=C\c3ccccc3)C2=O)cc1	.	.	/
COc1ccc(-c2csc(NC(=O)CSC(C)C(=O)Nc3cc(C)on3)n2)cc1OC (centres undefined)	.	.	.
CN1c2ccc(-c3ccccc3F)cc2[C@H]2[C@H](CCN2S(=O)(=O)c2ccc(F)cc2)[C@H]1CO	.	65	.
CO[C@@H]1CN(C)C(=O)c2cc(NC(=O)Nc3ccccc3)ccc2OC[C@@H](C)NC[C@@H]1C	.	.	.
CC1=C(C(=O)N2CCOCC2)CC(CC(=O)NC2CC2)C(=O)N1CCC1=CCCCC1 (centres undefined)	17	.	.
O=C(NCc1ccc2c(c1)OCO2)C(=O)NCC1OCCN1S(=O)(=O)c1ccc(Cl)cc1 (centres undefined)	22.2	.	/
COc1ccc2c(=O)cc(C(=O)O)oc2c1	.	/	/
Oc1c(CN2CCOCC2)cc(CN2CCOCC2)c(O)c1O	/	.	.
NNC(=S)Nc1ccc(OC(F)(F)F)cc1	.	.	.
CC(C)NC(=O)N1CCCCN2[C@@H](CO)[C@@H](c3ccc(C#CC4CC4)cc3)[C@@H]2C1	.	39.9	.
O=C1C(=Cc2cn(-c3ccccc3)nc2-c2ccc(OCc3ccccc3F)cc2)SC(=S)N1CCS(=O)(=O)O	.	.	.
COc1ccc(S(=O)(=O)N(C)C[C@H]2OCCCC[C@H](C)Oc3ccc(NS(=O)(=O)c4ccccc4)cc3C(=O)N([C@H](C)CO)C[C@@H]2C)cc1	.	.	/
CN1CCN(Cc2cc(Cl)c3cccnc3c2OC(=O)c2cccs2)CC1	/	/	.
SMILES	SIRT5 block	DENV2 CPE rescue	E-selectin induc
CC/C(C)=N/NS(=O)(=O)c1ccc(C)c([N+](=O)[O-])c1	.	.	.
COc1cc2c(c3c1c(=O)c1ccccc1n3C)C=CC(C)(C)O2	/	.	/
Cc1c(C#N)c(NC(=O)CCl)n(Cc2ccc(F)cc2)c1C	.	.	42
CCCN(C)C1CN(Cc2cn(Cc3ccc(OC)cc3)nn2)S(=O)(=O)C1 (centres undefined)	.	.	.
O=C(Nc1cccnc1Cl)c1ccc(=O)oc1	44	.	/
Cc1cccc(OCCN2C(=O)c3ccccc3C2=O)c1	.	.	/
CN(C)Cc1cn(CC[C@@H]2CC[C@@H](NS(=O)(=O)c3ccccc3)[C@H](CO)O2)nn1	.	.	.
O=S(=O)(c1cccs1)N1CCCCN2[C@@H](CO)[C@@H](c3ccc(Br)cc3)[C@@H]2C1	.	.	.
CC(C)CC#Cc1ccc([C@@H]2[C@@H](CO)N3C(=O)CN(C(=O)CN4CCOCC4)C[C@@H]23)cc1	17.4	.	.
CC(C)c1ccc(C2OC(CCc3ccccc3)Cc3[nH]c(=S)[nH]c(=O)c32)cc1 (centres undefined)	.	.	.

Screening data: PubChem, Broad Institute
